Consider 8 compounds from ChEMBL document CHEMBL2417429, “Direct and nitroxyl (HNO)-mediated reactions of acyloxy nitroso compounds with the thiol-containing proteins glyceraldehyde 3-phosphate dehydrogenase and alkyl hydroperoxide reductase subunit C” (J Med Chem, 2013).

The nature of data set [1]: Binding affinity to alkyl hydroperoxide reductase subunit C C165S mutant (unknown origin) assessed as presence of S-nitrosated D41 to G51 peptide by LC-MS analysis. An outline of the steps: (§1)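 AhpC C165S pre-reduced with DTT 30 min, desalted on spin column, concentration by A280 (ε 23400 M−1 cm−1). Protein (50 μM) treated with HNO donor (1, 5, 10, 50 equiv) in 0.1 M Tris pH 7.6, room temperature, 60 min; desalted into 25 mM ammonium bicarbonate pH 7.75. Asp-N digest (20:1 w/w, 37 °C, 12−16 h). LC-MS of D41−G51 peptide on high-resolution Orbitrap, positive ion mode.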

The target in data set [2] is Glyceraldehyde-3-phosphate dehydrogenase (Oryctolagus cuniculus) (UniProt P46406). The data set can be described thus: Binding affinity to rabbit muscle GAPDH assessed as structural modifications at 5 mM after 60 mins by SDS-PAGE.
Sequence of Glyceraldehyde-3-phosphate dehydrogenase (Oryctolagus cuniculus) (P46406 whole entry, looked up): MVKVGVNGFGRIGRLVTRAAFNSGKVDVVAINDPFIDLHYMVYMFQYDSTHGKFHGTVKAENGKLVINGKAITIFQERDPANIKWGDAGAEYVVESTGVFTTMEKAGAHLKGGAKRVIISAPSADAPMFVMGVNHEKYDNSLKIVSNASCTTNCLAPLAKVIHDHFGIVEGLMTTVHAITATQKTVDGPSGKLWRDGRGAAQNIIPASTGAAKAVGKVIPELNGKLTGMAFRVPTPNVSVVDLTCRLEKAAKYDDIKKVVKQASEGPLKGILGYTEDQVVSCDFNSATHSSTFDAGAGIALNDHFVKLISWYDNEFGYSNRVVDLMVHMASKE
Data set [3] can be described thus: Binding affinity to alkyl hydroperoxide reductase subunit C C165S mutant peptide D41 to G51 (unknown origin) assessed as sulfinic acid or sulfinamide modification by MALDI-TOF MS. In short, it runs like this: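 Pre-reduced, desalted AhpC C165S (50 μM) incubated with HNO donor (1, 5, 10, 50 equiv) in 0.1 M Tris pH 7.6, 60 min at room temperature. Buffer exchanged into ammonium bicarbonate, then Asp-N digest (20:1 w/w, 37 °C, 12−16 h). Digest mixed 1:1 with dihydroxybenzoic acid matrix; D41−G51 peptide mass read by MALDI-TOF.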

The target of data set [4] is Glyceraldehyde-3-phosphate dehydrogenase (Oryctolagus cuniculus) (UniProt P46406). The data set can be described thus: (§2) Inhibition of rabbit muscle GAPDH assessed as residual enzyme activity after 60 mins by spectrophotometry. In short, it runs like this: (§3)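 Rabbit muscle GAPDH incubated with donor (0.1, 0.5, 1, 5, 10, 100 μM) in 0.1 M sodium phosphate pH 7.4, 25 °C, 60 min. NAD+ and glyceraldehyde-3-phosphate then added in a sealed cuvette; NADH formation followed at 340 nm every minute for 30 min. Runs typically in triplicate, mean ± SE; IC50 from sigmoidal fit of percent-of-control activity.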

For data set [5], the target named is Glyceraldehyde-3-phosphate dehydrogenase (Oryctolagus cuniculus, UniProt P46406). Described as §2. An outline of the steps:
as §3

Data set [6] deals with Glyceraldehyde-3-phosphate dehydrogenase (Oryctolagus cuniculus) (UniProt P46406). The data set can be described thus: Binding affinity to rabbit muscle GAPDH assessed as structural modifications of Cys149, Cys153 and Cys244 at 5 mM after 60 mins by MALDI-TOF MS.
Data set [7] has the same target. In words: Binding affinity to rabbit muscle GAPDH tryptic peptide I143 to K159 assessed as formation of disulfide bond by LC-MS analysis. In short, it runs like this:
(§4)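 GAPDH from rabbit muscle, untreated or donor-treated, digested with trypsin (monomer:trypsin 20:1 w/w) in 50 mM Tris-HCl, 37 °C, 12−16 h; quenched by freezing. 10 μM digest in 1:1 2% formic acid/methanol run by LC-MS on a high-resolution Orbitrap in positive ion mode; tryptic peptides identified by m/z.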

Data set [8] shares this target. In words: Binding affinity to rabbit muscle GAPDH peptide V232 to R245 assessed as formation of mixture of sulfinamide and sulfinic acid by LC-MS analysis. In short, it runs like this:
as §4

Data set [9] is described as follows: Binding affinity to alkyl hydroperoxide reductase subunit C C165S mutant (unknown origin) assessed as unreacted thiol in peptide D41 to G51 by LC-MS analysis. In short, it runs like this:
as §1

Data set [10] is described as follows: Binding affinity to alkyl hydroperoxide reductase subunit C C165S mutant (unknown origin) assessed as formation of sulfinamide and sulfinic acid by LC-MS analysis. An outline of the steps:
as §1

The target in data set [11] is Glyceraldehyde-3-phosphate dehydrogenase (Oryctolagus cuniculus) (UniProt P46406). In words: Reversible inhibition of rabbit muscle GAPDH assessed as residual enzyme activity at 1 uM after 60 mins followed by incubation with DTT by spectrophotometry relative to control. In short, it runs like this: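 GAPDH (rabbit muscle) exposed to inhibitor for 60 min in 0.1 M phosphate pH 7.4 at 25 °C, then incubated with DTT (100 mM) for 60 min. Residual activity measured by NADH build-up at 340 nm after adding NAD+ and glyceraldehyde-3-phosphate, read each minute over 30 min; expressed as percent of control.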

Data set [12] has the same target. In words: Residual activity of rabbit muscle GAPDH at 1 uM after 60 mins by spectrophotometry.
Data set [13] in a line: Binding affinity to alkyl hydroperoxide reductase subunit C C165S mutant (unknown origin) assessed as formation of sulfinic acid of Cys46 of peptide D41 to G51 by LC-MS analysis. An outline of the steps: as §1
The target in data set [14] is Glyceraldehyde-3-phosphate dehydrogenase (Oryctolagus cuniculus) (UniProt P46406). The data set can be described thus: Binding affinity to rabbit muscle GAPDH peptide V232 to R245 assessed as formation of sulfinic acid of Cys244 by LC-MS analysis. In short, it runs like this: as §4
The nature of data set [15]: Binding affinity to alkyl hydroperoxide reductase subunit C C165S mutant (unknown origin) assessed as structural modifications by SDS-PAGE.
Data set [16] is described as follows: Binding affinity to alkyl hydroperoxide reductase subunit C C165S mutant (unknown origin) assessed as formation of mixture of sulfinamide and sulfinic acid at Cys46 by LC-MS analysis. In short, it runs like this: as §1
A short description of data set [17]: Chemical stability of the compound in neutral buffer assessed as rate constant at 1 mM by stopped-flow UV-Vis spectrophotometry. Type of data set: physicochemical. To be noted: 1000 µM.
Data set [18] can be described thus: Half life of the compound in neutral buffer at 1 mM by stopped-flow UV-Vis spectrophotometry. The data set is classed as physicochemical. The settings on record: 1000 µM.
Data set [19] concerns the target Glyceraldehyde-3-phosphate dehydrogenase (Oryctolagus cuniculus) (UniProt P46406). In words: Binding affinity to rabbit muscle GAPDH peptide V232 to R245 assessed as formation of sulfinic acid and N-phenylsulfinamide by LC-MS analysis.
The nature of data set [20]: Binding affinity to alkyl hydroperoxide reductase subunit C C165S mutant (unknown origin) assessed as formation of sulfinic acid by LC-MS analysis. In short, it runs like this: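 AhpC C165S reduced with DTT, desalted by spin column, quantified at 280 nm; 50 μM protein incubated with compound (1, 5, 10, 50 equiv) in 0.1 M Tris pH 7.6, room temperature, 60 min; desalted into 25 mM ammonium bicarbonate, Asp-N digest (20:1 w/w, 37 °C, 12–16 h); Orbitrap LC-MS, 55 min gradient, positive ion.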

Data set [21] addresses Glyceraldehyde-3-phosphate dehydrogenase (Oryctolagus cuniculus) (UniProt P46406). The data set can be described thus: Binding affinity to rabbit muscle GAPDH peptide V232 to R245 assessed as formation of S-nitrosated peptide by LC-MS analysis.

What is called IC50 is the concentration needed to halve the response being measured. By residual activity is commonly meant the activity still measured, relative to the control. High values mean a small loss of activity, low ones a large loss of activity.

Structures are written as SMILES. Structures can show the parent of a compound that is named as a salt. The source made the active and inactive calls. The rule behind the calls is not given here.

Sequence of Glyceraldehyde-3-phosphate dehydrogenase (P46406 whole entry): as the sequence (P46406 whole entry, looked up) above

Turning to `N[C@@H](CCC(=O)N[C@@H](CSN=O)C(=O)NCC(=O)O)C(=O)O`, the result in data set [1] was Active.

Turning to `[O-][N+]([O-])=NO` [ANGELI'S SALT], the outcome in data set [2] and in data set [9] was inactive. Besides, the result in data set [3], in data set [6], in data set [7], in data set [8] and in [10] was Active. In addition, in data set [4], the inhibition result was “Dose-dependent effect”. Moreover, the IC50 in data set [5] came out at 400 nM.

`CC(C)(C)C(=O)OC1(N=O)CCCCC1`: the outcome in [2] and in data set [9] was inactive. Besides, the Activity in [11] was 88%. The compound also had a residual activity in [12] of 76%. The result in data set [3], in data set [13], in data set [6], in data set [7] and in data set [14] was Active. For the same compound, the inhibition entry in data set [4] was “Dose-dependent effect”. Also, the IC50 in data set [5] amounted to 150 nM.

For the compound `CC(=O)OC1(N=O)CCCCC1` [1-NITROSOCYCLOHEXYL ACETATE], the result in data set [2] and in data set [9] was inactive. The Activity in data set [11] is 12%. In data set [12], the residual activity is 5%. Further, the outcome in data set [3], in [13], in data set [6], in data set [7], in data set [14] and in data set [15] was Active. In data set [4], the inhibition entry was “Dose-dependent effect”. In data set [5], the IC50 is 200 nM.

`O=NC1(OC(=O)C(F)(F)F)CCCCC1` [1-NITROSOCYCLOHEXYL TRIFLUOROACETATE]: in data set [12], the residual activity worked out at 42%. Further, the outcome in [3] and in [16] was Active. Moreover, in data set [5], the IC50 was found to be 670 nM. Moreover, the K in data set [17] turned out to be 5.74 s⁻¹. Also, the outcome in data set [9] was inactive. The same compound registered a t1/2 in data set [18] of 0.121 s.

Turning to `O=Nc1ccccc1`, the outcome in data set [19], in data set [7] and in [20] was Active.

For the compound `CCN(CC)N(O)N=O`, the result in [21] and in data set [1] was Active.

Turning to `O=S(=O)(NO)c1ccccc1Br`, the outcome in [16], in data set [7] and in [8] was Active.
